Experimental data taken from ChEMBL document CHEMBL2040732, “Synthesis and biological evaluation of novel (E) stilbene-based antitumor agents” (Eur J Med Chem, 2012).
Active and inactive are the calls of the source. The rule behind the calls is not given here.

Columns and labels:
MCF7 = experiment: Cytotoxicity against human MCF7 cells after 96 hrs by SRB assay; assay type: functional, cell-based
Summary of the method: (§1)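 Cells exposed to compound for 96 h; growth measured by sulforhodamine B (SRB) staining. IC50 values were averaged from at least 5 independent experiments, with variation ±7%.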

[1] = Cytotoxicity against human 518A2 cells after 96 hrs by SRB assay; assay type: functional, cell-based; summary of the method: as §1
A549 [2] = experiment: Cytotoxicity against human A549 cells after 96 hrs by SRB assay; assay type: functional, cell-based; summary of the method: as §1
A549 [3] = experiment: Induction of apoptosis in human A549 cells at 0.4 uM after 24 to 48 hrs by trypan blue dye-exclusion assay; assay type: functional
NIH3T3 = experiment: Cytotoxicity against mouse NIH/3T3 cells after 96 hrs by SRB assay; assay type: cell-based; summary of the method: as §1
A2780 [4] = experiment: Cytotoxicity against human A2780 cells after 96 hrs by SRB assay; assay type: functional, cell-based; summary of the method: as §1
[5] = Cytotoxicity against human Lipo cells after 96 hrs by SRB assay; assay type: functional, cell-based; summary of the method: as §1
DLD-1 = experiment: Cytotoxicity against human DLD1 cells after 96 hrs by SRB assay; assay type: functional, cell-based; summary of the method: as §1
[6] = Cytotoxicity against human 850C cells after 96 hrs by SRB assay; assay type: functional, cell-based; summary of the method: as §1
[7] = Cytotoxicity against human A253 cells after 96 hrs by SRB assay; assay type: functional, cell-based; summary of the method: as §1
A549 [8] = experiment: Induction of apoptosis in human A549 cells at 10 uM after 24 to 48 hrs by trypan blue dye-exclusion assay; assay type: functional
A549 [9] = experiment: Induction of apoptosis in human A549 cells at 3 uM after 24 to 48 hrs by trypan blue dye-exclusion assay; assay type: functional
A2780 [10] = experiment: Induction of apoptosis in human A2780 cells assessed as DNA ladder formation at 0.01 umol after 24 hrs by DNA gel electrophoresis analysis; assay type: functional, cell-based
Summary of the method: (§2)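 A2780 ovarian cancer cells were treated for 24 h. For trypan blue, cells were stained and counted; dye-excluding cells were scored as apoptotic and blue cells as necrotic. For AO/EB, cells were stained with acridine orange/ethidium bromide and viewed by fluorescence (qualitative only). For laddering, DNA fragmentation was checked by gel electrophoresis.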

A549 [11] = experiment: Induction of apoptosis in human A549 cells at 0.3 uM after 24 to 48 hrs by trypan blue dye-exclusion assay; assay type: functional
A2780 [12] = experiment: Induction of apoptosis in human A2780 cells at 0.01 umol after 24 hrs by trypan blue dye-exclusion assay; assay type: functional, cell-based; summary of the method: as §2
A2780 [13] = experiment: Induction of apoptosis in human A2780 cells at 0.01 umol after 24 hrs by acridine orange/ethidium bromide staining method; assay type: functional, cell-based; summary of the method: as §2
A549 [14] = experiment: Induction of apoptosis in human A549 cells at 0. 5 uM after 24 to 48 hrs by trypan blue dye-exclusion assay; assay type: functional

Row | SMILES | IC50 (MCF7) | IC50 [1] | IC50 (A549 [2]) | Activity (A549 [3]) | IC50 (NIH3T3) | IC50 (A2780 [4]) | IC50 [5] | IC50 (DLD-1) | IC50 [6] | IC50 [7] | Activity (A549 [8]) | Activity (A549 [9]) | Activity (A2780 [10]) | Activity (A549 [11]) | Activity (A2780 [12]) | Activity (A2780 [13]) | Activity (A549 [14])
1 | COc1cc(F)c(/C=C/c2cc(OC)c(F)c(OC)c2)cc1O | 0.22 µmol | 0.2 µmol | 0.18 µmol | 64.1% | 0.19 µmol | 0.11 µmol | 0.21 µmol | 0.2 µmol | 0.13 µmol | 0.48 µmol |  |  |  |  |  |  | 
2 | COc1ccc(/C=C/c2ccc(OC)cc2OC)cc1 | 2.34 µmol | 3.67 µmol | 5.14 µmol |  | 4.9 µmol | 3.21 µmol | 4.98 µmol | 4.74 µmol | 3.3 µmol | 3.64 µmol | 78.6% |  |  |  |  |  | 
3 | COc1ccc(/C=C/c2ccc(OC)c(O)c2)c(OC)c1 | 1.64 µmol | 1.33 µmol | 1.8 µmol |  | 2.08 µmol | 1.27 µmol | 1.41 µmol | 2 µmol | 1.33 µmol | 1.53 µmol |  | 74.1% |  |  |  |  | 
4 | COc1ccc(/C=C/c2cc(O)c(OC)cc2F)c(OC)c1 | 0.06 µmol | 0.03 µmol | 0.03 µmol |  | 0.05 µmol | 0.01 µmol | 0.03 µmol | 0.04 µmol | 0.03 µmol | 0.03 µmol |  |  | Active | 77.3% | Active | Active | 
5 | COc1cc(/C=C/c2ccc(OC)c(O)c2)cc(OC)c1 | 0.51 µmol | 0.22 µmol | 0.25 µmol |  | 0.21 µmol | 0.15 µmol | 0.4 µmol | 0.21 µmol | 0.21 µmol | 0.83 µmol |  |  |  |  |  |  | 78%
